Measurements from ChEMBL document CHEMBL4376883, “Discovery and Optimization of Small Molecules Targeting the Protein-Protein Interaction of Heat Shock Protein 90 (Hsp90) and Cell Division Cycle 37 as Orally Active Inhibitors for the Treatment of Colorectal Cancer” (J Med Chem, 2020).

Columns and labels:
[1] = Stability of the compound in human plasma assessed as parent compound remaining at 1 uM measured after 60 mins by LC-MS/MS analysis; format: ADME, cell-free; conditions: read-out: Stability
How it was run: (§1)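 Compound diluted from 10 mM DMSO stock to 1 μM in mouse or human plasma and held at 37 °C in a water bath. Reactions were stopped with acetonitrile at 0, 10, 30, 60 and 90 min. Parent compound was quantified by LC-MS/MS as % remaining.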

[2] = tested on: A549; assay: Antiproliferative activity against human A549 cells measured after 72 hrs by CCK8 assay; format: functional, cell-based; conditions: A549, 72 h
How it was run: (§2)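 Cells grown in RPMI 1640 with 10% FBS at 37 °C, 5% CO2; STR-authenticated and mycoplasma-checked. Seeded at 3000-5000 cells/well and left 24 h. Serial compound dilutions added for 72 h, with matched DMSO as control. Viability read by CCK8 kit using the standard protocol. IC50 values derived from at least three parallel experiments.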

[3] = Apparent oral clearance in tumor of human HCT116 cells xenografted BALB/c mouse at 80 mg/kg administered as single dose by LC-MS/MS analysis; format: ADME, organism-based, Neoplasm
How it was run: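 Xenograft mice (n = 6 per group) received a single 80 mg/kg oral dose. Plasma and tumour were sampled over 0–24 h into heparinized tubes and analysed by LC-MS/MS.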

[4] = tested on: L02; assay: Cytotoxicity against human L02 cells measured after 72 hrs by CCK8 assay; format: functional, cell-based; conditions: L02, 72 h; how it was run: as §2
[5] = target: T1, Glucocorticoid receptor (Homo sapiens, UniProt P04150); assay: Effect on glucocorticoid receptor in human HCT116 cells up to 10 uM measured after 24 hrs by Western blot analysis; format: ADME, cell-based
T1 sequence (P04150 whole entry): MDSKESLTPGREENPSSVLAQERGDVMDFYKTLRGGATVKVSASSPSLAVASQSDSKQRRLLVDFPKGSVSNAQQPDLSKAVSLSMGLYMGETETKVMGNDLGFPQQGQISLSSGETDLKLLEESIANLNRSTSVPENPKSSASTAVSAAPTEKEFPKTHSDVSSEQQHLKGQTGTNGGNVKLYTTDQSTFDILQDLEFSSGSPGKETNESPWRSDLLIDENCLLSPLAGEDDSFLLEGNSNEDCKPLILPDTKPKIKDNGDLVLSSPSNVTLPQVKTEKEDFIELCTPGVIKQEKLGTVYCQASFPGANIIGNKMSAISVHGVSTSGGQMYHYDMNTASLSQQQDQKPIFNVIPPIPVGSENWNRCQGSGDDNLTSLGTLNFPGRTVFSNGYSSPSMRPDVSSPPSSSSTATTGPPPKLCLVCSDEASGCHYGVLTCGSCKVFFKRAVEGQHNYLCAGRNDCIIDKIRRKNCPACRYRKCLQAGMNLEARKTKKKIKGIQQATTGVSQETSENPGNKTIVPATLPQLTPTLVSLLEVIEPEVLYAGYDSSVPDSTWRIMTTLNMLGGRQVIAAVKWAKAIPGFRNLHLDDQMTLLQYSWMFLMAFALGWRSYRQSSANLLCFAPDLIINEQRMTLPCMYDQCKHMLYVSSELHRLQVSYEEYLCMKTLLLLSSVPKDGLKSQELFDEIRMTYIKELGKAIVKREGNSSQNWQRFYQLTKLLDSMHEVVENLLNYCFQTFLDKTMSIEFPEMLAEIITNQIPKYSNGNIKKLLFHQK
How it was run: (§3)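 HCT116 cells treated with 0, 1, 5 or 10 µM for 24 h, or with 10 µM for 0, 4, 12, 24 or 48 h. Lysates separated by SDS-PAGE and blotted. Membranes blocked in 5% milk, primary antibodies overnight at 4 °C, HRP secondaries, chemiluminescent detection.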

[6] = Stability of the compound in mouse plasma assessed as parent compound remaining at 1 uM measured after 30 mins by LC-MS/MS analysis; format: ADME, cell-free; conditions: read-out: Stability; how it was run: as §1
[7] = Stability of the compound in human plasma assessed as parent compound remaining at 1 uM measured after 30 mins by LC-MS/MS analysis; format: ADME, cell-free; conditions: read-out: Stability; how it was run: as §1
[8] = target: T1, Glucocorticoid receptor; assay: Effect on glucocorticoid receptor phosphorylation in human HCT116 cells at 10 uM measured up to 48 hrs by Western blot analysis; format: ADME, cell-based; how it was run: as §3
[9] = Stability of the compound in human plasma assessed as parent compound remaining at 1 uM measured after 10 mins by LC-MS/MS analysis; format: ADME, cell-free; conditions: read-out: Stability; how it was run: as §1
[10] = Stability of the compound in mouse plasma assessed as parent compound remaining at 1 uM measured after 10 mins by LC-MS/MS analysis; format: ADME, cell-free; conditions: read-out: Stability; how it was run: as §1
[11] = AUC (0 to t) in tumor of human HCT116 cells xenografted BALB/c mouse at 80 mg/kg, po administered as single dose by LC-MS/MS analysis; format: ADME, organism-based, Neoplasm
How it was run: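 Tumour-bearing mice (n = 6 per group) given one oral dose of 80 mg/kg. Blood and tumour collected into heparinized tubes at 0, 0.25, 0.5, 1, 2, 4, 8, 12 and 24 h. Plasma obtained by centrifugation at 3000 rpm for 10 min. Samples stored at -80 °C and quantified by LC-MS/MS.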

[12] = Clearance in human liver microsomes at 10 uM preincubated for 5 mins followed by NADPH addition by LC-MS/MS analysis; format: ADME, Microsome; conditions: read-out: CLH
How it was run: (§4)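 Compound at 10 µM preincubated 5 min at 37 °C with human or mouse liver microsomes (0.5 mg/mL) in 100 mM phosphate, pH 7.4. Reaction started with 1 mM NADPH, stopped with cold acetonitrile, centrifuged and analysed by LC-MS/MS.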

[13] = Effect on HSP70 in human HCT116 cells up to 10 uM measured after 24 hrs by Western blot analysis; format: cell-based; how it was run: as §3
[14] = tested on: HCT-116; assay: Effect on total phosphorylated CDC37 expression in human HCT116 cells up to 10 uM measured after 24 hrs by Western blot analysis; format: ADME, cell-based; conditions: hct-116, 24 h; how it was run: as §3
[15] = Stability of the compound in mouse plasma assessed as parent compound remaining at 1 uM measured after 60 mins by LC-MS/MS analysis; format: ADME, cell-free; conditions: read-out: Stability; how it was run: as §1
[16] = Clearance in mouse liver microsomes at 10 uM preincubated for 5 mins followed by NADPH addition by LC-MS/MS analysis; format: ADME, Microsome; conditions: read-out: CLH; how it was run: as §4
[17] = tested on: HCT-116; assay: Effect on CDC37 expression in human HCT116 cells at 10 uM measured up to 48 hrs by Western blot analysis; format: cell-based; conditions: hct-116, 48 h; how it was run: as §3
[18] = target: T2, Heat shock protein HSP90 (Homo sapiens, UniProt P07900+P08238); assay: Inhibition of recombinant full-length HSP90 ATPase activity N-terminal domain (9 to 236 residues) (unknown origin) expressed in Escherichia coli BL21 (DE3) measured after 1 hr by ADP hunter plus assay
[19] = Effect on HSP70 in human HCT116 cells at 10 uM measured up to 48 hrs by Western blot analysis; format: cell-based; how it was run: as §3
[20] = target: T2, Heat shock protein HSP90; assay: Binding affinity to recombinant […] HSP90 N-terminal domain (9 to 236 residues) (unknown origin) expressed in Escherichia coli BL21 (DE3) by isothermal calorimetric method
How it was run: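 ITC: 50 µM Hsp90 in the cell and 300 µM compound in the syringe, both in 20 mM Tris-HCl, 150 mM NaCl, pH 7.4. Nineteen injections at 180 s intervals with stirring at 1000 rpm.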

[21] = Stability of the compound in mouse plasma assessed as parent compound remaining at 1 uM measured after 90 mins by LC-MS/MS analysis; format: ADME, cell-free; conditions: read-out: Stability; how it was run: as §1

Cc1cc(C)c(S(=O)(=O)N(CC(=O)O)c2ccc(Nc3ccnc(N4CCNCC4)n3)cc2)c(C)c1
remaining at 1 h, 1 µM [1]: 102%
IC50 [2]: > 50 µM
CL/F [3]: 9.93 mL/min/kg
IC50 [4]: > 50 µM
Activity [5]: Non-Toxic
remaining at 0.5 h, 1 µM [6]: 102%
remaining at 0.5 h, 1 µM [7]: 104%
Activity [8]: Non-Toxic
remaining at 10 min, 1 µM [9]: 98%
remaining at 10 min, 1 µM [10]: 100%
AUC(0-t) [11]: 132 µg·h/mL
microsomal CLint at 10 µM [12]: 8.97 µL/min/mg
Activity [13]: Non-Toxic
Activity [14]: Non-Toxic
remaining at 1 h, 1 µM [15]: 101%
microsomal CLint at 10 µM [16]: 10.3 µL/min/mg
Activity [17]: Non-Toxic
IC50 [18]: > 100 µM
Activity [19]: Non-Toxic
Kd [20]: 0.63 µM
remaining at 1.5 h, 1 µM [21]: 105%
